Published values of several laboratories.
Target: LIM domain kinase 1 (LIMK1, Homo sapiens, UniProt P53667)

`COCCOc1nc(-c2ccc(Cl)nc2)nc2c1CN(C(=O)c1ncn3ccccc13)CC2` has a remaining binding of 100% (cell-free assay, competition with immobilised ligand; 0.1 µM).
For `COc1ccnn2ncc(-c3ccnc(N(C)C)n3)c12`, the remaining binding was 100% (binding; 1 µM).
With `Cc1cnc(Nc2ccc(C(=O)N3CCC(N4CCCC4)CC3)cc2)nc1-c1cc2ccccc2s1` the remaining binding was 55% (binding, competition with immobilised ligand; 1 µM).
`COc1cnc(Nc2cccc(S(N)(=O)=O)c2)nc1N1CCN(c2ccccc2)CC1` has a remaining binding of 100% (binding, competition with immobilised ligand; 1 µM).
The remaining binding of `CN(C)c1nccc(-c2cnc3ncccn23)n1` is reported as 100% (binding; 1 µM).
`C[C@@H](c1ccc(-n2cnc3c(N)ncnc32)cc1)N1CCc2nn(C)c(Cc3ccccc3)c2C1=O` gave a remaining binding of 65% (binding, competition with immobilised ligand; 0.1 µM).
For `Cc1cc(NC(=O)c2cccc(S(F)(F)(F)(F)F)c2)cc(-n2ccn3nc(-c4cccnc4)cc23)c1`, the remaining binding was 100% (cell-free assay, competition with immobilised ligand; 1 µM).
The remaining binding of `Cc1cnn2ncc(-c3ccnc(N(C)C)n3)c2c1` is reported as 100% (binding; 1 µM).
`O=C(c1ccc(Nc2ncc(Cl)c(-c3ccc(Cl)s3)n2)cc1)N1CCC(N2CCCC2)CC1` gave a remaining binding of 40% (binding, competition with immobilised ligand; 1 µM).
With `CN(C)c1ncc(F)c(-c2cnn3ncccc23)n1` the remaining binding was 89% (binding; 1 µM).
With `O=C(c1ccc(Nc2nccc(-c3cc4ccccc4s3)n2)cc1)N1CCC(N2CCCC2)CC1` the remaining binding was 20% (binding, competition with immobilised ligand; 1 µM).
`O=C(NCC1CCOCC1)c1n[nH]cc1NC(=O)c1c(F)cccc1F` has a remaining binding of 100% (binding, competition with immobilised ligand; 1 µM).
`Cc1c(NC(=O)c2cc(C(N)=O)nc3cc(F)ccc23)c(C(F)(F)F)nn1Cc1ccc(C#N)cc1` gave a remaining binding of 78% (cell-free assay, competition with immobilised ligand; 1 µM).
The remaining binding of `N[C@@H]1CCN(c2nccc(-c3cnn4ncccc34)n2)C1` is reported as 73% (binding; 1 µM).
`O=C(NCc1ncc(C(F)(F)F)cc1Cl)c1ccc2c(c1)C1(CCS(=O)(=O)CC1)[C@@H](C1CC1)N2S(=O)(=O)c1ccc(F)cc1` gave a remaining binding of 91% (cell-free assay, competition with immobilised ligand; 1 µM).
With `FC(F)(F)Oc1cccc(-c2cnc3ccc(-c4ccncc4)nn23)c1` the remaining binding was 81% (cell-free assay, competition with immobilised ligand; 5 µM).
`N#CC1(c2ccccn2)CCN(Cc2cc(C(=O)N3CCCC3)c(=O)n3ccccc23)CC1` gave a remaining binding of 98% (cell-free assay, competition with immobilised ligand; 1 µM).
The remaining binding of `C[C@@H]1CCN(c2nccc(-c3cnn4ncccc34)n2)C1` is reported as 100% (binding; 1 µM).
`COc1cnc(Nc2cccc(S(N)(=O)=O)c2)nc1N1CCN(c2ccccc2)C(=O)C1` gave a remaining binding of 100% (binding, competition with immobilised ligand; 1 µM).
The remaining binding of `CCCCN(CCCC)C(=O)CN1C[C@@H](c2cc(OC)c3c(c2)OCO3)[C@H](C(=O)O)[C@H]1CC(C)(C)CCC` is reported as 99% (cell-free assay, competition with immobilised ligand; 1 µM).
